This is an account of results in ChEMBL document CHEMBL1124668, “Solid-phase synthesis of 16 potent (selective and nonselective) in vivo antagonists of oxytocin” (J Med Chem, 1989).

Assay [1] relates to Rattus norvegicus. The assay is described as follows: (§1) Antivasopressor activity in vivo in phenoxybenzamine pre-treated rats. The conditions noted are these: read-out: pA2 (converted). The assay is classed as functional, organism-based. The method, boiled down:
(§2)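 Rats pretreated with phenoxybenzamine, under urethane anesthesia; antagonist given iv; agonist USP Posterior Pituitary Reference Standard; read-out is pressor response. Effective dose (nmol/kg) is the dose that cuts the response to 2X units of agonist to that of 1X unit, interpolated semilogarithmically from bracketing doses. pA2 assumes a 67 mL/kg distribution volume. SEM is given where there are ≥4 independent estimates.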

The species named for assay [2] is Rattus norvegicus. The experiment in a line: Antioxytoxic activity in vitro in isolated uteri from estrogen pretreated rats suspended in Mg supplemented Dyke-Hastings solution. In kind it is functional. The conditions noted are these: read-out: pA2 (converted). The method, boiled down:
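Isolated rat uterus in bath medium with Mg2+; agonist USP Posterior Pituitary Reference Standard. pA2 is the −log of the effective molar antagonist concentration that reduces the response to a dose of agonist to the response to half that dose. It is interpolated semilogarithmically from concentrations above and below it. SEM is given where there are ≥4 independent estimates.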

The species entered for assay [3] is Rattus norvegicus. The experiment in a line: Antioxytoxic activity in vitro in isolated uteri from estrogen pretreated rats suspended in Mg-free Dyke-Hastings solution. Conditions: read-out: pA2 (converted).
For assay [4], the system named is Rattus norvegicus. The experiment in a line: Antioxytocic potencies (change in interuterine pressure) in vivo in estrogen pre-treated rats. The assay is classed as functional, organism-based. Conditions: read-out: pA2 (converted). The essentials: (§3)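 Rats pretreated with estrogen, under urethane anesthesia; antagonist given iv; read-out is change in integrated intrauterine pressure; agonist synthetic oxytocin. Effective dose (nmol/kg) is the dose that cuts the response to 2X units of agonist to the response to 1X unit, interpolated on a semilog scale from doses above and below it. pA2 is derived assuming a 67 mL/kg distribution volume.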

Assay [5] relates to Rattus norvegicus. The description is as §1. The assay is classed as functional. The method, boiled down: as §2
Assay [6] has as its system Rattus norvegicus. The assay is described as follows: In vivo inhibition of estrogen induced changes in interuterine pressure in rats. The assay is classed as functional. The method, boiled down:
as §3

The subject of assay [7] is Rattus norvegicus. The experiment in a line: Antiantidiuretic activity in vivo in hydrated rats under ethanol anaesthesia. Conditions: Urine, read-out: pA2 (converted). The assay is classed as functional, organism-based. The essentials: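 Hydrated rats under ethanol anaesthesia; antagonist given iv against the USP Posterior Pituitary Reference Standard as agonist. Effective dose (nmol/kg) is the dose that cuts the response to 2x units of agonist to equal the response to 1x unit. It is estimated by interpolation on a semilog scale between doses above and below it. pA2 assumes a volume of distribution of 67 mL/kg. Where SEM is given, n ≥4 estimates.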

Starred links: 1 amine or outer side, 2 acyl side, 3 side chain; linkers in the order of their positions; H or OH if unused. Positions of bridges follow the written chain, without caps; N, C: chain ends. Non-standard residues stand in square brackets, D forms with d. Residues, ends and D or L forms follow the SMILES beside them. X1 = O=C(CC1(S[*:2])CCCCC1)[*:1]; Orn = NCCC[C@H](N)C(=O)O

On to `CC[C@H](C)[C@@H]1NC(=O)[C@H](Cc2ccc(OC)cc2)NC(=O)CC2(CCCCC2)SSC[C@@H](C(=O)N2CCC[C@H]2C(=O)N[C@@H](CCCN)C(=O)N[C@@H](C)C(N)=O)NC(=O)[C@H](CC(N)=O)NC(=O)[C@H]([C@@H](C)O)NC1=O` [listing 1 of 2 here], for which the Kb in assay [1] is 112 nM; in assay [2] it was 6.31 nM; in assay [3], 24 nM; in assay [4], 34.7 nM.

With `CC[C@H](C)[C@@H]1NC(=O)[C@H](Cc2ccc(OC)cc2)NC(=O)CC2(CCCCC2)SSC[C@@H](C(=O)N2CCC[C@H]2C(=O)N[C@@H](CCCN)C(=O)N[C@@H](C)C(N)=O)NC(=O)[C@H](CC(N)=O)NC(=O)[C@H]([C@@H](C)O)NC1=O` [listing 2 of 2 here], the ED in assay [5] was found to be 8.1 nM/kg; in assay [6] it was 2.4 nM/kg.

Turning to `CC[C@H](C)[C@@H]1NC(=O)[C@@H](Cc2ccccc2)NC(=O)CC2(CCCCC2)SSC[C@@H](C(=O)N2CCC[C@H]2C(=O)N[C@@H](CCCN=C(N)N)C(=O)NCC(N)=O)NC(=O)[C@H](CC(N)=O)NC(=O)[C@H](C(C)C)NC1=O`, the Kb was 229 nM in assay [1]; 5.62 nM in assay [2]; 617 nM in assay [7]; 12.9 nM in assay [3]; 34.7 nM in assay [4].

In the case of `CC[C@H](C)[C@@H]1NC(=O)[C@@H](Cc2ccc(OC)cc2)NC(=O)CC2(CCCCC2)SSC[C@@H](C(=O)N2CCC[C@H]2C(=O)N[C@@H](CCCN=C(N)N)C(=O)NCC(N)=O)NC(=O)[C@H](CC(N)=O)NC(=O)[C@H](C(C)C)NC1=O`, the Kb in assay [1] is 15.1 nM; in assay [2], 5.62 nM; in assay [7], 132 nM; in assay [3], 22.4 nM; in assay [4], 33.1 nM.

On to `CC[C@H](C)[C@@H]1NC(=O)[C@H](Cc2ccc(OC)cc2)NC(=O)CC2(CCCCC2)SSC[C@@H](C(=O)N2CCC[C@H]2C(=O)N[C@@H](CCCN)C(=O)N[C@@H](CCCN=C(N)N)C(N)=O)NC(=O)[C@H](CC(N)=O)NC(=O)[C@H]([C@@H](C)O)NC1=O` [listing 1 of 2 here], for which the Kb in assay [1] was 11 nM; in assay [2], 5.5 nM; in assay [3], 20.4 nM; in assay [4] it was 28.8 nM.

In the case of `CC[C@H](C)[C@@H]1NC(=O)[C@H](Cc2ccc(OC)cc2)NC(=O)CC2(CCCCC2)SSC[C@@H](C(=O)N2CCC[C@H]2C(=O)N[C@@H](CCCN)C(=O)N[C@@H](CCCN=C(N)N)C(N)=O)NC(=O)[C@H](CC(N)=O)NC(=O)[C@H]([C@@H](C)O)NC1=O` [listing 2 of 2 here], the ED in assay [5] turned out to be 0.76 nM/kg; in assay [6] it was 2.3 nM/kg.

Regarding `CCOc1ccc(C[C@H]2NC(=O)CC3(CCCCC3)SSC[C@@H](C(=O)N3CCC[C@H]3C(=O)N[C@@H](CCCNC(N)=O)C(=O)NCC(N)=O)NC(=O)[C@H](CC(N)=O)NC(=O)[C@H](C(C)C)NC(=O)[C@H](Cc3ccccc3)NC2=O)cc1`, the Kb in assay [1] is 11.7 nM; in assay [2], 14.8 nM; in assay [7], 309 nM; in assay [3] it was 2.45 nM; in assay [4] it was 25.7 nM.

For `COc1ccc(C[C@H]2NC(=O)CC3(CCCCC3)SSC[C@@H](C(=O)N3CCC[C@H]3C(=O)N[C@@H](CCCN=C(N)N)C(=O)NCC(N)=O)NC(=O)[C@H](CC(N)=O)NC(=O)[C@H](CCC(N)=O)NC(=O)[C@H](Cc3ccccc3)NC2=O)cc1`, the Kb in assay [1] was 5.37 nM; in assay [2], 4.79 nM; in assay [7], 105 nM; in assay [3], 13.5 nM; in assay [4] it was 33.9 nM.

Take `COc1ccc(C[C@@H]2NC(=O)CC3(CCCCC3)SSC[C@@H](C(=O)N3CCC[C@H]3C(=O)N[C@@H](CCCN=C(N)N)C(=O)NCC(N)=O)NC(=O)[C@H](CC(N)=O)NC(=O)[C@H](CCC(N)=O)NC(=O)[C@H](Cc3ccccc3)NC2=O)cc1`: the ED in assay [5] was 0.16 nM/kg; in assay [6] it was 17 nM/kg.

`COc1ccc(C[C@H]2NC(=O)CC3(CCCCC3)SSC[C@@H](C(=O)N3CCC[C@H]3C(=O)N[C@@H](CCCN=C(N)N)C(=O)NCC(N)=O)NC(=O)[C@H](CC(N)=O)NC(=O)[C@H](C(C)C)NC(=O)[C@H](Cc3ccccc3)NC2=O)cc1`: the Kb is 3.31 nM in assay [1]; 14.8 nM in assay [2]; 17 nM in assay [7]; 11 nM in assay [3]; 26.9 nM in assay [4].

On to `COc1ccc(C[C@H]2NC(=O)CC3(CCCCC3)SSC[C@@H](C(=O)N3CC=C[C@H]3C(=O)N[C@@H](CCCN=C(N)N)C(=O)NCC(N)=O)NC(=O)[C@H](CC(N)=O)NC(=O)[C@H](C(C)C)NC(=O)[C@H](Cc3ccccc3)NC2=O)cc1`, for which the Kb in assay [1] was 8.32 nM; in assay [2] it was 110 nM; in assay [7], 24.5 nM; in assay [3] it was 13.2 nM.

Consider `COc1ccc(C[C@@H]2NC(=O)CC3(CCCCC3)SSC[C@@H](C(=O)N3CCC[C@H]3C(=O)N[C@@H](CCCN=C(N)N)C(=O)NCC(N)=O)NC(=O)[C@H](CC(N)=O)NC(=O)[C@H](C(C)C)NC(=O)[C@H](Cc3ccccc3)NC2=O)cc1`, for which the Kb was 13.5 nM in assay [2], 44.7 nM in assay [7], 4.37 nM in assay [3] and 115 nM in assay [4].

With `CC[C@H](C)[C@@H]1NC(=O)[C@H](Cc2ccc(OC)cc2)NC(=O)CC2(CCCCC2)SSC[C@@H](C(=O)N2CCC[C@H]2C(=O)N[C@@H](CCCN)C(=O)NCC(N)=O)NC(=O)[C@H](CC(N)=O)NC(=O)[C@H](CCC(N)=O)NC1=O` (Y(Me)IQNCP[Orn]G-NH2; linker N-5 via X1), the Kb in assay [1] is 11 nM; in assay [2] it was 13.2 nM; in assay [3], 3.02 nM; in assay [4] it was 42.7 nM.

For `CC[C@H](C)[C@@H]1NC(=O)[C@H](Cc2ccc(OC)cc2)NC(=O)CC2(CCCCC2)SSC[C@@H](C(=O)N2CCC[C@H]2C(=O)N[C@@H](CCCN)C(N)=O)NC(=O)[C@H](CC(N)=O)NC(=O)[C@H]([C@@H](C)O)NC1=O` (Y(Me)ITNCP[Orn]-NH2; linker N-5 via X1), the Kb in assay [1] was 105 nM; in assay [2], 2.75 nM; in assay [7], about 1580 nM; in assay [3], 6.76 nM; in assay [4] it was 24.5 nM.

As to `CC[C@H](C)[C@@H]1NC(=O)[C@H](Cc2ccc(OC)cc2)NC(=O)CC2(CCCCC2)SSC[C@@H](C(=O)N2CCC[C@H]2C(=O)N[C@@H](CCCN)C(=O)N[C@@H](CC(C)C)C(N)=O)NC(=O)[C@H](CC(N)=O)NC(=O)[C@H]([C@@H](C)O)NC1=O` (Y(Me)ITNCP[Orn]L-NH2; linker N-5 via X1), the Kb in assay [1] was 407 nM; in assay [2], 3.47 nM; in assay [3] it was 16.6 nM; in assay [4] it was 26.9 nM.

Regarding `CC[C@H](C)[C@@H]1NC(=O)[C@H](Cc2ccc(OC)cc2)NC(=O)CC2(CCCCC2)SSC[C@@H](C(=O)N2CCC[C@H]2C(=O)N[C@@H](CCCN)C(=O)N[C@@H](Cc2ccc(O)cc2)C(N)=O)NC(=O)[C@H](CC(N)=O)NC(=O)[C@H]([C@@H](C)O)NC1=O` (Y(Me)ITNCP[Orn]Y-NH2; linker N-5 via X1), the Kb in assay [1] was 95.5 nM; in assay [2], 5.25 nM; in assay [3], 23.4 nM; in assay [4] it was 14.8 nM.

With `CCOc1ccc(C[C@H]2NC(=O)CC3(CCCCC3)SSC[C@@H](C(=O)N3CCC[C@H]3C(=O)N[C@@H](CCCN=C(N)N)C(=O)NCC(N)=O)NC(=O)[C@H](CC(N)=O)NC(=O)[C@H](C(C)C)NC(=O)[C@H](Cc3ccccc3)NC2=O)cc1` ([dY](Et)FVNCPRG-NH2; linker N-5 via X1), the Kb in assay [1] was 6.03 nM; in assay [7] it was 15.5 nM; in assay [4] it was 33.9 nM.

As for `CC[C@H](C)[C@@H]1NC(=O)C(Cc2ccc(OC)cc2)NC(=O)CC2(CCCCC2)SSC[C@@H](C(=O)N2CCC[C@H]2C(=O)N[C@@H](CCCN=C(N)N)C(=O)NCC(N)=O)NC(=O)[C@H](CC(N)=O)NC(=O)[C@H](CCC(N)=O)NC1=O` (stereo in doubt), the Kb in assay [1] is 8.32 nM; in assay [2], 3.24 nM; in assay [3] it was 1.91 nM; in assay [4] it was 15.8 nM.

For `CC[C@H](C)[C@@H]1NC(=O)C(Cc2ccc(OC)cc2)NC(=O)CC(C)(C)SSC[C@@H](C(=O)N2CCC[C@H]2C(=O)N[C@@H](CCCN=C(N)N)C(=O)NCC(N)=O)NC(=O)[C@H](CC(N)=O)NC(=O)[C@H](C(C)C)NC1=O` (stereo in doubt), the Kb in assay [1] was 3.47 nM; in assay [2] it was 7.76 nM; in assay [3], 17.8 nM; in assay [4], 26.9 nM.

For `CC[C@H](C)[C@@H]1NC(=O)C(Cc2ccc(OC)cc2)NC(=O)CC(C)(C)SSC[C@@H](C(=O)N2CCC[C@H]2C(=O)N[C@@H](CCCN=C(N)N)C(=O)NCC(N)=O)NC(=O)[C@H](CC(N)=O)NC(=O)[C@H](CCC(N)=O)NC1=O` (stereo in doubt), the Kb in assay [1] is 3.55 nM; in assay [2] it was 1.95 nM; in assay [3], 0.759 nM; in assay [4] it was 24.5 nM.

Regarding `CC[C@H](C)[C@@H]1NC(=O)C(Cc2ccc(OC)cc2)NC(=O)CC2(CCCCC2)SSC[C@@H](C(=O)N2CCC[C@H]2C(=O)N[C@@H](CCCCN)C(=O)NCC(N)=O)NC(=O)[C@H](CC(N)=O)NC(=O)[C@H](CCC(N)=O)NC1=O` (stereo in doubt), the Kb is 20.9 nM in assay [1], 15.5 nM in assay [2], 23.4 nM in assay [3] and 58.9 nM in assay [4].
